Measurements taken from ChEMBL document CHEMBL3392991, “Structure-based design of bacterial nitric oxide synthase inhibitors” (J Med Chem, 2015).
Activity calls are given as the source filed them. The rule behind the calls is not given here.

Legend:
Bacillus subtilis [1] = assay: Inhibition of NADPH-dependent Bacillus subtilis NOS using bBiDomain and Escherichia coli flavodoxin reductase YumC assessed as nitrite level at 300 uM by Griess reaction; parameters: Activity: scale not given: the % may be the effect or the level left
In short: (§1)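 bBiDomain with the flavodoxin reductase YumC, NADPH-driven, 50 μM H4B included. Inhibitor tested over a range of concentrations. Nitrite measured at a single time point.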

Bacillus subtilis [2] = assay: Inhibition of NADPH-dependent Bacillus subtilis NOS using bBiDomain and Escherichia coli flavodoxin reductase YumC assessed as nitrite level up to 800 uM by Griess reaction; in short: as §1
Bacillus subtilis [3] = assay: Displacement of imidazole from Bacillus subtilis NOS
[4] = target: T1, Nitric oxide synthase, inducible (Mus musculus, UniProt P29477); assay: Inhibition of mouse iNOS
T1 sequence (P29477 whole entry): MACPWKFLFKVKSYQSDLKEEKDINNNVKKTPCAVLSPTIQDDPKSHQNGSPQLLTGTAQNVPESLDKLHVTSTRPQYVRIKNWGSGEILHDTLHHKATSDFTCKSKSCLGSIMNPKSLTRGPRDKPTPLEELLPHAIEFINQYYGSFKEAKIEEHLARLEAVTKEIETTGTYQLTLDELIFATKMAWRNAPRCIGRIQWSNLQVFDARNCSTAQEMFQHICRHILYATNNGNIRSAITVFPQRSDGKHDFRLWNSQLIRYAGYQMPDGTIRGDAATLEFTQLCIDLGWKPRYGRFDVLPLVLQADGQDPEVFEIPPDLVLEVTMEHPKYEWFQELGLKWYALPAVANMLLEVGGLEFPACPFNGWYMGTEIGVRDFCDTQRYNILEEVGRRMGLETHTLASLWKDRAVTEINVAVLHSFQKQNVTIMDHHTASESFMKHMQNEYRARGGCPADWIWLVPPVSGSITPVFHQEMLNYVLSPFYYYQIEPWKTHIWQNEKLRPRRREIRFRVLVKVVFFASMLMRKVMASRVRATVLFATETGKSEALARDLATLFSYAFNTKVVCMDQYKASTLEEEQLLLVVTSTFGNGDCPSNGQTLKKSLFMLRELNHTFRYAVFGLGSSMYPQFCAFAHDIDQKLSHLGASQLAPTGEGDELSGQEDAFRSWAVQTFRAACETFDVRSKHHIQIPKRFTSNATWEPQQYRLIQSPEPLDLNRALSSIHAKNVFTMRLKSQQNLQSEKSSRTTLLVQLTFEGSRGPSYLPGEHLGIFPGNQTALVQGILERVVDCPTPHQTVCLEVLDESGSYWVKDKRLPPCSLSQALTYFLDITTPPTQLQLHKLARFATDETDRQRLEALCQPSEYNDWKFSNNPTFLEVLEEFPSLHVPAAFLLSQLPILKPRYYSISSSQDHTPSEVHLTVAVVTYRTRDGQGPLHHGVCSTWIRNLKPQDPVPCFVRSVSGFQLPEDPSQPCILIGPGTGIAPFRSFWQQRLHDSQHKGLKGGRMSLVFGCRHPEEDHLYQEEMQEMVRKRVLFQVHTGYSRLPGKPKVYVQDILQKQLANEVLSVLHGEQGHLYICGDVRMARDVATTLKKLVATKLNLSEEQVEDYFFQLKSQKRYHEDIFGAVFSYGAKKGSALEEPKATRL

Bacillus subtilis [5] = assay: Displacement of imidazole from Bacillus subtilis NOS in presence of 50 uM H4B
Nitric oxide synthase 1 = Nitric oxide synthase 1 (Rattus norvegicus, UniProt P29476); assay: Inhibition of rat nNOS
Nitric oxide synthase 3 = target: T2, Nitric oxide synthase 3 (Bos taurus, UniProt P29473); assay: Inhibition of bovine eNOS
T2 sequence (P29473 whole entry): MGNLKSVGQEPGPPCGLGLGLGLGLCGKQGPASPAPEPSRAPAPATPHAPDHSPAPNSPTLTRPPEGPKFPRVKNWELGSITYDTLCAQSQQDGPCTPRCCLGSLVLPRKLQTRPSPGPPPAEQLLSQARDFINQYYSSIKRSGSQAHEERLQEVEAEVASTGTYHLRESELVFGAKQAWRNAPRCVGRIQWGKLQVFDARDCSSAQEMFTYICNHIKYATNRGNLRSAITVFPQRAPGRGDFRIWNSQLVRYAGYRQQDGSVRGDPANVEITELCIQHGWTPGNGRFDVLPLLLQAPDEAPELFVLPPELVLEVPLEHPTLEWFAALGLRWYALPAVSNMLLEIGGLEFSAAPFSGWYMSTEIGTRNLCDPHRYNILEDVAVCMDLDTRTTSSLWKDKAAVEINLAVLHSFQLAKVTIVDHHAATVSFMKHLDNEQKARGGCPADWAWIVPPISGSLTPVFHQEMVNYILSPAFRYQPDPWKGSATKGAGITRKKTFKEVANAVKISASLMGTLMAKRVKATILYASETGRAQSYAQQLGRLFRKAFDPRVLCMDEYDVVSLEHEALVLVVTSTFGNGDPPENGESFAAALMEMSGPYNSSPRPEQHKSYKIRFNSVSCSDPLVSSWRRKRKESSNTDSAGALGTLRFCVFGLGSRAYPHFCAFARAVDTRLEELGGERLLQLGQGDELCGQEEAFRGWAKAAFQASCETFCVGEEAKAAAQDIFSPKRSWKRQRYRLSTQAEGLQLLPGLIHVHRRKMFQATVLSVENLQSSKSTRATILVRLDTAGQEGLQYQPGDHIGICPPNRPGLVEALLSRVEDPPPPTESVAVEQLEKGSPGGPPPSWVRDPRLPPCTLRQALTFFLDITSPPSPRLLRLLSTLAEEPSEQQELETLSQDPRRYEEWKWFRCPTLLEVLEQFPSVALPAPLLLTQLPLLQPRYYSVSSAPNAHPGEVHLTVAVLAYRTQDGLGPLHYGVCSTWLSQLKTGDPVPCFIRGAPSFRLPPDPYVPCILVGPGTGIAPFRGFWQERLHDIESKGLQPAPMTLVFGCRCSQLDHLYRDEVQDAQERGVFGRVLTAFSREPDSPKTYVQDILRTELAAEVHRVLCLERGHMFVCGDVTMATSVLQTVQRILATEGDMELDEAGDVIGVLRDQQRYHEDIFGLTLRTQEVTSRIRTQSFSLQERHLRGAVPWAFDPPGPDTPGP

Bacillus subtilis [6] = assay: Antibacterial activity against delta nos Bacillus subtilis assessed as bacterial growth up to 800 uM measured after overnight incubation relative to control; assay type: functional; conditions: in the assay text read “at 500 uM” for “up to 800 uM”
In short: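 WT (ATCC 23857) and Δnos strains grown to OD600 ≈ 1.0, diluted to OD600 0.6 in LB, then mixed with M9 minimal media with or without NOS inhibitor (final 500 μM) and/or acriflavine (final 800 μM). 30 min at 30 °C, serially diluted, plated on LB agar + 0.5% glucose, overnight at 37 °C. CFU counted; percent survival relative to untreated cells.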

Chain of Nitric oxide synthase 1 (P29476 whole entry): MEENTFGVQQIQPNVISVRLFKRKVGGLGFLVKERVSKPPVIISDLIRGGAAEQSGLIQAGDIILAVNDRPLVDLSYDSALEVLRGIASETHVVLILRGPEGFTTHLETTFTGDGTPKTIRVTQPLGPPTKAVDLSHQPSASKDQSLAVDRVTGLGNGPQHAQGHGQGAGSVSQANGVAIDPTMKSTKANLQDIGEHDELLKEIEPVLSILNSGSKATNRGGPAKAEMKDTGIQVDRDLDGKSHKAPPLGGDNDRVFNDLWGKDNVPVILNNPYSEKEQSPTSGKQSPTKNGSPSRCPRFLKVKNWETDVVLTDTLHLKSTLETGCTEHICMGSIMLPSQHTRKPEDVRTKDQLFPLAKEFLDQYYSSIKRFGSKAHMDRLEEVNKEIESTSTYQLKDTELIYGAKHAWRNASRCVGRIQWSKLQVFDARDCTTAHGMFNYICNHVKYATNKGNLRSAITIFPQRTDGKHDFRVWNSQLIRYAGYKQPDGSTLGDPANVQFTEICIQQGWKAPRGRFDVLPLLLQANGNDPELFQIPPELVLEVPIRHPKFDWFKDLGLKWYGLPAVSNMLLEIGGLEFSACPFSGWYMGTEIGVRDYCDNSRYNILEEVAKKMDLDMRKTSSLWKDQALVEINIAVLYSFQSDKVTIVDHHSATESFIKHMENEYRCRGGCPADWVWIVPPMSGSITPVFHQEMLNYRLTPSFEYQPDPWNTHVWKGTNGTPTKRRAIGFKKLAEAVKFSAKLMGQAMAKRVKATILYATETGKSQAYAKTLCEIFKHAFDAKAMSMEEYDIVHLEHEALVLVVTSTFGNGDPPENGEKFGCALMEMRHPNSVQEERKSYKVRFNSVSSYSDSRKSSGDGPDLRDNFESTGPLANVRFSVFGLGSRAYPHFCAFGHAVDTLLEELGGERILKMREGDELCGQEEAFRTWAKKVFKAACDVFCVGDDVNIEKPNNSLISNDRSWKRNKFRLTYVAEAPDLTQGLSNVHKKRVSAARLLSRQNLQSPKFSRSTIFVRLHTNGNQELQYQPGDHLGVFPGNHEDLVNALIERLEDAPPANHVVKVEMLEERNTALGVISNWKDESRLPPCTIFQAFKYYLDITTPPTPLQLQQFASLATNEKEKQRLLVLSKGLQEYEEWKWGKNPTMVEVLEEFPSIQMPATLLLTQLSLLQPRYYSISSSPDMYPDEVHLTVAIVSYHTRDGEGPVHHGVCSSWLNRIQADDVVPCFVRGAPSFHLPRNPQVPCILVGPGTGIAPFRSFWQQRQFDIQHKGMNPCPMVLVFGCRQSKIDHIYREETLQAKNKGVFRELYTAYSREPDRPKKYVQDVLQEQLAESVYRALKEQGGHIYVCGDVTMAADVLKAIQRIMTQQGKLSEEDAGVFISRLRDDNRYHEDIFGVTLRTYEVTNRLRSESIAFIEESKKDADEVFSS

Row | Compound | inhibition (Bacillus subtilis [1]) | inhibition (Bacillus subtilis [2]) | Ks (Bacillus subtilis [3]) [µM] | Ki [4] [µM] | Ks (Bacillus subtilis [5]) [µM] | Ki (Nitric oxide synthase 1) [µM] | Ki (Nitric oxide synthase 3) [µM] | inhibition (INH) (Bacillus subtilis [6]) [%] | Activity (Bacillus subtilis [1]) [%]
1 | N=C(Nc1cccc(OCC(O)c2cccc(NC(=N)c3cccs3)c2)c1)c1cccs1 (stereo not given) | Active | Active |  |  |  |  |  |  | 
2 | CNc1cc(C)cc(CCc2cc(C#N)cc(CCc3cc(C)cc(N)n3)c2)n1 | Active | Active | 12 | 14.4 | 19 | 0.196 | 11.8 |  | 
3 | Cc1cc(N)nc(CCc2cc(CN)cc(CCc3ccc4cc[nH]c4n3)c2)c1 | Active | Active | 10 | 7.1 | 12 | 0.22 |  |  | 
4 | N=C(NO)NCCC[C@H](N)C(=O)O |  |  | 3.2 |  | 1.9 |  |  |  | 
5 | Cc1cc(N)nc(CCc2cc(CN)cc(CCc3cc(C)cc(N)n3)c2)c1 | Active | Active | 15 |  | 47 |  |  |  | 
6 | Cc1cc(N)nc(CCc2cc(N)cc(CCc3cc(C)cc(N)n3)c2)c1 |  | Active | 0.91 |  | 1.9 |  |  | 36 | 49.2
7 | Cc1cc(N)nc(CCc2cc(C#N)cc(NCCc3ccccn3)c2)c1 | Active | Active |  | 12.8 |  | 1.27 | 1.56 |  | 
8 | Cc1cc(N)nc(CCc2cc(CCCN)cc(CCc3cc(C)cc(N)n3)c2)c1 | Active | Active | 16 |  | 19 |  |  |  | 
